Source: PMC3227417 (Cancer prevention research (Philadelphia, Pa.), 2009)
Read-outs that look alike come from different tables or passages of the source.

What was measured:
purified ovine COX-1 = molecular target: T1, purified ovine COX-1 (Ovis aries, UniProt P05979); experiment: COX-1 colorimetric enzyme assay with purified isozyme; format: biochemical
T1 sequence (P05979 25-600): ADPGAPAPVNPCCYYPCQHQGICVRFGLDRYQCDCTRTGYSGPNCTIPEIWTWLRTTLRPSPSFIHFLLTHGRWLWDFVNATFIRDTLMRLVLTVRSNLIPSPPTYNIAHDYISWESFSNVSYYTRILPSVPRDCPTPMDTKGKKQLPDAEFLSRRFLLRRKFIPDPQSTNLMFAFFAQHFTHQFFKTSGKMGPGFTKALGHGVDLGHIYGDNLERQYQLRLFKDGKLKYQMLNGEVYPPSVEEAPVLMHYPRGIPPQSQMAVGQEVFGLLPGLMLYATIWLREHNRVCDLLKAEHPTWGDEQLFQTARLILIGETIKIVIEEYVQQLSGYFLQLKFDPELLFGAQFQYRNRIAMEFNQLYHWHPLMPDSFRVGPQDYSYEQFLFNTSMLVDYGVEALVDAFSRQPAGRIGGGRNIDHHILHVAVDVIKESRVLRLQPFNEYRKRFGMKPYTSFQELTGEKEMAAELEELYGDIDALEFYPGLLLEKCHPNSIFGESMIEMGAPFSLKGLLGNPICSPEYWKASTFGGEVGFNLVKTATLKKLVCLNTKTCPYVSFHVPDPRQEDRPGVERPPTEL

[1] = Pharmacokinetic study, plasma levels after single gastric gavage; format: in vivo, mice; details: for plasma level: mice, ± SD
[2] = tested on: human HT-29 colon tumor xenograft; experiment: HT-29 colon tumor xenograft, treatment of established tumors; format: in vivo, mice; details: for median number of days to reach a tumor weight of 2,000 mg: control 42.8 days; for median number of days to reach a tumor weight of 3,000 mg: control 52.2 days
[3] = tested on: caspases 3 and 7 activity in HT-29 colon tumor cells; experiment: Caspase-Glo 3/7 apoptosis assay; format: cell-based, human; details: HT-29, 25 µmol/L
In short: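 HT-29 cells were seeded at 10,000/well and grown 18–24 h before treatment. Treatment lasted 2–8 h: time course at 25 µmol/L, and dose-response at 5 h exposure. Caspase 3/7 activity was read as luminescence from substrate cleavage (Caspase-Glo 3/7).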

HT-29 colon tumor cells [4] = experiment: TUNEL apoptosis assay; format: cell-based, human; details: 24 hours, vehicle 2.3%
In short: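 HT-29 cells were seeded at 2 × 10^6 per 10 cm dish and grown 48 h. Medium was then replaced with test compound or vehicle for 24 h. Cells were fixed in 4% formalin on ice for 15 min. Strand breaks were labelled with BrdUrd, detected with anti-BrdUrd Alexa Fluor 488, and nuclei stained with propidium iodide. TUNEL-positive percentage was read by flow cytometry (≥10,000 events). Mean ± SE.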

HT-29 colon tumor cells [5] = experiment: Growth assay; format: cell-based, human; details: for continuous treatment required to reach maximum potency of growth inhibition: HT-29 time course
In short: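 HT-29 cells were grown in RPMI 1640 with 5% FBS at 37°C under 5% CO2, using only cultures with >95% viability. Cells were seeded at 5,000/well, left 16 h, then treated continuously for 72 h at 37°C. Viable cell number was read as ATP luminescence (CellTiterGlo). A time course experiment used the same read-out. Mean, SE shown.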

HT-29 colon tumor cells [6] = experiment: Proliferation assay; format: cell-based, human; details: read-out: IC50 to inhibit DNA synthesis (3H-thymidine incorporation); HT-29, 72 h of treatment
purified ovine COX-2 = molecular target: T2, purified ovine COX-2 (Ovis aries, UniProt P79208); experiment: COX-2 colorimetric enzyme assay with purified isozyme; format: biochemical
T2 sequence (P79208 17-603): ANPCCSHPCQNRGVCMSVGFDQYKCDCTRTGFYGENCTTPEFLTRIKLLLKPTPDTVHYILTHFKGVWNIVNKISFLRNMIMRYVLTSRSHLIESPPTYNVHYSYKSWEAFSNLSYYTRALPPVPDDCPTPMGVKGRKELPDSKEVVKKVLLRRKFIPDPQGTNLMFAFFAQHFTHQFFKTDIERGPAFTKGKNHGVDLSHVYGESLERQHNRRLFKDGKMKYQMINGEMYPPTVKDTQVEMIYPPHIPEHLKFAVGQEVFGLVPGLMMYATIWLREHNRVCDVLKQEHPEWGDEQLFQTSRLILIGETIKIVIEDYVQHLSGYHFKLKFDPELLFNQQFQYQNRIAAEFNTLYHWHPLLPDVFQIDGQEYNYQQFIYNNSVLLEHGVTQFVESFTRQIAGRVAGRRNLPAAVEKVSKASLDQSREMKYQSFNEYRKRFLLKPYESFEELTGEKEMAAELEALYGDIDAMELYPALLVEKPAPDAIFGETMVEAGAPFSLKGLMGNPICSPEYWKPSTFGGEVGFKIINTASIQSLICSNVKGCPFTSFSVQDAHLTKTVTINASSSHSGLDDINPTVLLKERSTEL

NCr-nu/nu mice = format: in vivo
[7] = tested on: human HT-29 colon tumor xenograft; experiment: HT-29 colon tumor xenograft, treatment from day of tumor implantation; format: in vivo
[8] = read-out: COX-1 IC50, purified COX-1 isozyme, arachidonic acid, 25°C, 5 min
[9] = read-out: COX-2 IC50, purified COX-2 isozyme, arachidonic acid, 25°C, 5 min
[10] = 250 mg/kg twice daily gastric gavage, 55 days
[11] = purified COX-1 isozyme, arachidonic acid, 25°C, 5 min
[12] = purified COX-2 isozyme, arachidonic acid, 25°C, 5 min

IC50 (purified ovine COX-2)	Structure (SMILES)	IC50 (purified ovine COX-1; [8])	median number of days to reach a tumor weight of 2,000 mg [2]	median number of days to reach a tumor weight of 3,000 mg [2]	continuous treatment required to reach maximum potency of growth inhibition (HT-29 colon tumor cells [5])	IC50 (HT-29 colon tumor cells [6])	IC50 (purified ovine COX-2; [9])	COX-1 IC50 (purified ovine COX-1; [11])	COX-2 IC50 (purified ovine COX-2; [12])	IC50 (purified ovine COX-1)	also measured
	CSc1ccc(/C=C2/C(C)=C(CC(=O)NCCN(C)C)c3cc(F)ccc32)cc1 [SSA]	> 300 µM	40.8 days	53.2 days	~ 2 days	1.2 µM	164 µM				plasma half-life ([1]; mouse, in vivo, po, 200 mg/kg): 9.9 h; optimum treatment time for caspase induction [3]: ~ 4 hours; percentage of apoptotic cells (TUNEL) (HT-29 colon tumor cells [4]; HT-29, 10 µmol/L): 3.6%; percentage of apoptotic cells (TUNEL) (HT-29 colon tumor cells [4]; HT-29, 25 µmol/L): 10.2%; percentage of apoptotic cells (TUNEL) (HT-29 colon tumor cells [4]; HT-29, 50 µmol/L): 91.8%; increase in potency compared with SS (growth inhibition) (HT-29 colon tumor cells [5]; HT-29 cell line): ~40 fold; tolerated dosage (NCr-nu/nu mice; mouse, in vivo): up to 300 mg/kg; mean body weight loss averaged over the duration of treatment [7, 10]: 1.1%; mean body weight loss on any given day [7, 10]: ≤ 6%; mean tumor weight ([7]; day 55, 250 mg/kg twice daily, control 2,534 mg): 1,141 mg
	CCc1c2c(nc3ccc(OC(=O)N4CCC(N5CCCCC5)CC4)cc13)-c1cc3c(c(=O)n1C2)COC(=O)[C@]3(O)CC.Cl [Camptosar, irinotecan HCl]		48.2 days	58.7 days							
	CC1=C(CC(=O)O)c2cc(F)ccc2/C1=C\c1ccc([S+](C)[O-])cc1 (stereo not drawn) [Sulindac sulfoxide, sulindac]	> 300 µM				222 µM	> 300 µM	lack both COX-1 and COX-2 inhibitory activity	lack both COX-1 and COX-2 inhibitory activity		plasma level ([1]; 1 h post gastric gavage of SSA (200 mg/kg)): 50 ± 40 nM; plasma level ([1]; 2 h post gastric gavage of SSA (200 mg/kg)): 60 ± 10 nM; plasma level ([1]; 4 h post gastric gavage of SSA (200 mg/kg)): 50 ± 10 nM; plasma level ([1]; 8 h post gastric gavage of SSA (200 mg/kg)): 50 ± 14 nM; plasma level ([1]; 16 h post gastric gavage of SSA (200 mg/kg)): BLD; plasma level ([1]; 24 h post gastric gavage of SSA (200 mg/kg)): BLD; tolerated dosage (NCr-nu/nu mice; mice, once daily gastric gavage, 20 days of treatment): ≤ 50 mg/kg
2.7 µM	CS(=O)(=O)c1ccc(C2=C(c3ccccc3)C(=O)OC2)cc1 [Rofecoxib]										
> 300 µM	CC1=C(CC(=O)O)c2cc(F)ccc2/C1=C\c1ccc(S(C)(=O)=O)cc1 [Sulindac sulfone, sulindac sulfone]							lack both COX-1 and COX-2 inhibitory activity	lack both COX-1 and COX-2 inhibitory activity	> 300 µM	
	CSc1ccc(/C=C2/C(C)=C(CC(=O)O)c3cc(F)ccc32)cc1 [SS, sulindac sulfide]				~ 2 days					1.8 µM	percentage of apoptotic cells (TUNEL) (HT-29 colon tumor cells [4]; HT-29, 100 µmol/L): 7.1%; percentage of apoptotic cells (TUNEL) (HT-29 colon tumor cells [4]; HT-29, 200 µmol/L): 49.9%
